{
  "source": "ChEMBL document CHEMBL4842312",
  "about": "“Phenoxazine nucleoside derivatives with a multiple activity against RNA and DNA viruses” (Eur J Med Chem, 2021)",
  "data": [
    {"tested_on": "Tick-borne encephalitis virus", "assay": "Antiviral activity against Tick-borne encephalitis virus infected in pig PEK cells assessed as reduction in virus plaque formation preincubated with virus for 1 hr followed by cell infection and measured after 1 hr by crystal violet staining based assay", "type": "functional, organism-based", "conditions": "not given", "units": {"EC50": "µM"}, "values": [
      {"smiles": "Nc1onc(C(=O)OCC23CC4CC(CC(C4)C2)C3)c1CCc1ccccc1", "EC50": 4}
    ]},
    {"tested_on": "Omsk hemorrhagic fever virus", "assay": "Antiviral activity against Omsk hemorrhagic fever virus infected in pig PEK cells assessed as reduction in virus plaque formation preincubated with virus for 1 hr followed by cell infection and measured after 1 hr by crystal violet staining based assay", "type": "functional, organism-based", "conditions": "not given", "units": {"EC50": "µM"}, "values": [
      {"smiles": "Nc1onc(C(=O)OCC23CC4CC(CC(C4)C2)C3)c1CCc1ccccc1", "EC50": 15}
    ]},
    {"tested_on": "Powassan virus", "assay": "Antiviral activity against Powassan virus infected in pig PEK cells assessed as reduction in virus plaque formation preincubated with virus for 1 hr followed by cell infection and measured after 1 hr by crystal violet staining based assay", "type": "functional, organism-based", "conditions": "not given", "units": {"EC50": "µM"}, "values": [
      {"smiles": "Nc1onc(C(=O)OCC23CC4CC(CC(C4)C2)C3)c1CCc1ccccc1", "EC50": 15}
    ]},
    {"tested_on": "HEL", "assay": "Cytotoxicity against human HEL cells assessed as reduction in cell viability measured after 3 days by beckman coulter counting method", "type": "cell-based", "conditions": "72 h, time 3 day", "procedure,_shortened": "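Cells were seeded at 5 × 10³/well, grown 24 h, then exposed to compound from 100 μM downward for 3 days at 37 °C. Cell number was counted with a Coulter counter.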", "units": {"CC50": "µM"}, "values": [
      {"smiles": "Nc1nc2c(ncn2COCCO)c(=O)[nH]1", "note": "[ACYCLOVIR]", "CC50": "> 300"}
    ]},
    {"tested_on": "not listed separately", "assay": "Cytotoxicity in pig PEK cells assessed as reduction in cell viability measured after 5 days by resazurin dye based assay", "design": "species or system Sus scrofa, Kidney", "conditions": "120 h, time 5 day", "procedure,_shortened": "(§1)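 Cells (about 10⁵/well, 5% FBS) were added to two-fold compound dilutions (eight concentrations from 100 μM; DMSO control) and held 5 days at 36.5 °C in CO2. Medium was then replaced with resazurin (25 μg/mL) for 4 h and stopped with SDS. Fluorescence was read at Ex 525 / Em 580–640 nm, with background wells without resazurin subtracted. Done in two replicates; CC50 calculated.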", "units": {"CC50": "µM"}, "values": [
      {"smiles": "Nc1onc(C(=O)OCC23CC4CC(CC(C4)C2)C3)c1CCc1ccccc1", "CC50": "> 100"}
    ]},
    {"tested_on": "Human alphaherpesvirus 3", "assay": "Antiviral activity against Varicella zoster virus assessed as inhibition of viral replication", "type": "functional, organism-based", "conditions": "not given", "units": {"EC50": "µM"}, "values": [
      {"smiles": "CCCCCCCc1cc2cn([C@H]3C[C@H](O)[C@@H](CO)O3)c(=O)nc2o1", "EC50": 0.027},
      {"smiles": "Nc1nc2c(ncn2COCCO)c(=O)[nH]1", "note": "[ACYCLOVIR]", "EC50": 0.009}
    ]},
    {"tested_on": "Vero", "assay": "Cytotoxicity in African green monkey Vero cells assessed as reduction in cell viability measured after 5 days by resazurin dye based assay", "conditions": "chlorocebus sabaeus, vero, 120 h; time 5 day", "procedure,_shortened": "as §1", "units": {"CC50": "µM"}, "values": [
      {"smiles": "COc1ccc(C(OC[C@H]2O[C@@H](n3cc4c(nc3=O)Nc3ccccc3O4)[C@H](OC)[C@@H]2O)(c2ccccc2)c2ccc(OC)cc2)cc1", "CC50": 26.5},
      {"smiles": "NCCOc1cccc2c1Nc1nc(=O)n([C@H]3C[C@H](O)[C@@H](CO)O3)cc1O2", "CC50": 1.81},
      {"smiles": "COc1ccc(C(OC[C@H]2O[C@@H](n3cc4c(nc3=O)Nc3ccccc3O4)[C@H](O)[C@@H]2O)(c2ccccc2)c2ccc(OC)cc2)cc1", "CC50": 15.9},
      {"smiles": "NCCOc1cccc2c1Nc1nc(=O)n([C@@H]3O[C@H](CO)[C@@H](O)[C@H]3O)cc1O2", "CC50": 2.92},
      {"smiles": "COc1ccc(C(OC[C@H]2O[C@@H](n3cc4c(nc3=O)Nc3c(OCCN)cccc3O4)C[C@@H]2O)(c2ccccc2)c2ccc(OC)cc2)cc1", "CC50": "> 100"},
      {"smiles": "O=c1nc(NO)ccn1[C@@H]1O[C@H](CO)[C@@H](O)[C@H]1O", "note": "[N-HYDROXYCYTIDINE]", "CC50": "> 100"},
      {"smiles": "NOCN1c2ccccc2Oc2cn([C@H]3C[C@H](O)[C@@H](CO)O3)c(=O)nc21", "CC50": "> 100"},
      {"smiles": "O=c1nc2c(cn1[C@@H]1O[C@H](CO)[C@@H](O)[C@H]1O)Oc1ccccc1N2", "CC50": "> 100"},
      {"smiles": "COc1ccc(C(OC[C@H]2O[C@@H](n3cc4c(nc3=O)Nc3c(OCCN)cccc3O4)[C@H](O)[C@@H]2O)(c2ccccc2)c2ccc(OC)cc2)cc1", "CC50": "> 100"},
      {"smiles": "CO[C@@H]1[C@H](O)[C@@H](CO)O[C@H]1n1cc2c(nc1=O)Nc1ccccc1O2", "CC50": "> 100"}
    ]},
    {"tested_on": "SARS-CoV-2", "assay": "Antiviral activity against SARS COV-2 infected in monkey vero cells assessed as reduction in virus-induced cytopathic effect preincubated with virus for 1 hr followed by cell infection and measured after 5 days by microscopic analysis", "type": "functional, organism-based", "conditions": "Severe acute respiratory syndrome coronavirus 2, Vero", "units": {"EC50": "µM"}, "values": [
      {"smiles": "COc1ccc(C(OC[C@H]2O[C@@H](n3cc4c(nc3=O)Nc3ccccc3O4)[C@H](OC)[C@@H]2O)(c2ccccc2)c2ccc(OC)cc2)cc1", "EC50": 12.4},
      {"smiles": "NCCOc1cccc2c1Nc1nc(=O)n([C@H]3C[C@H](O)[C@@H](CO)O3)cc1O2", "EC50": 1.12},
      {"smiles": "COc1ccc(C(OC[C@H]2O[C@@H](n3cc4c(nc3=O)Nc3ccccc3O4)[C@H](O)[C@@H]2O)(c2ccccc2)c2ccc(OC)cc2)cc1", "EC50": 11.5},
      {"smiles": "NCCOc1cccc2c1Nc1nc(=O)n([C@@H]3O[C@H](CO)[C@@H](O)[C@H]3O)cc1O2", "EC50": 2.52},
      {"smiles": "COc1ccc(C(OC[C@H]2O[C@@H](n3cc4c(nc3=O)Nc3c(OCCN)cccc3O4)C[C@@H]2O)(c2ccccc2)c2ccc(OC)cc2)cc1", "EC50": "> 100"},
      {"smiles": "O=c1nc(NO)ccn1[C@@H]1O[C@H](CO)[C@@H](O)[C@H]1O", "note": "[N-HYDROXYCYTIDINE]", "EC50": 7.4},
      {"smiles": "NOCN1c2ccccc2Oc2cn([C@H]3C[C@H](O)[C@@H](CO)O3)c(=O)nc21", "EC50": "> 100"},
      {"smiles": "O=c1nc2c(cn1[C@@H]1O[C@H](CO)[C@@H](O)[C@H]1O)Oc1ccccc1N2", "EC50": "> 100"},
      {"smiles": "COc1ccc(C(OC[C@H]2O[C@@H](n3cc4c(nc3=O)Nc3c(OCCN)cccc3O4)[C@H](O)[C@@H]2O)(c2ccccc2)c2ccc(OC)cc2)cc1", "EC50": "> 100"},
      {"smiles": "CO[C@@H]1[C@H](O)[C@@H](CO)O[C@H]1n1cc2c(nc1=O)Nc1ccccc1O2", "EC50": "> 100"}
    ]}
  ]
}
